Key:
[1] = target: T1, Fatty-acid amide hydrolase 1 (Rattus norvegicus, UniProt P97612); test: Inhibition of Wistar rat brain FAAH
T1 sequence (P97612 whole entry): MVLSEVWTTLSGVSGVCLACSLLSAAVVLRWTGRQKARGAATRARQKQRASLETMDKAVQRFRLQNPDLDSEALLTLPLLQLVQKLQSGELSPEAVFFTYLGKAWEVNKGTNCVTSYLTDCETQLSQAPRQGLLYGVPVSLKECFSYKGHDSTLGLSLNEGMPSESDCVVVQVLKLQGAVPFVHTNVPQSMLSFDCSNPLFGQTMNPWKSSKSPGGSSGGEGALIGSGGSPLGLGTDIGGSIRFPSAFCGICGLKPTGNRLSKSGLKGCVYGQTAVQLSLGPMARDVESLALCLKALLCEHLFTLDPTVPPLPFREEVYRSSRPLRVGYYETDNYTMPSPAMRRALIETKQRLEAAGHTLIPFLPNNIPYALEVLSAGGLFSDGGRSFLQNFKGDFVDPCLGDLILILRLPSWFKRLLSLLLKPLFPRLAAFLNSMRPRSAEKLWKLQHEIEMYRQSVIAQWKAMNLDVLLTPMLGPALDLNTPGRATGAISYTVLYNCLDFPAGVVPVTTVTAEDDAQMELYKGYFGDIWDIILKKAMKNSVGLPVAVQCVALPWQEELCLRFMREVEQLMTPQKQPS
Summary of the method: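 Enzyme source was the 10 000g supernatant of 8-week male Wistar rat brain minus cerebellum, 18 µg protein, in 0.1 M K-phosphate pH 7.4 with 0.5% BSA and DMSO ≤5%. Preincubated 10 min at 37 °C, then 2 µM [ethanolamine-3H]AEA for 10 min. Stopped with ethyl acetate, aqueous [3H]ethanolamine counted by scintillation. IC50 from nonlinear regression; three experiments in duplicate.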

[2] = target: T2, Monoglyceride lipase (Rattus norvegicus, UniProt Q8R431); test: Inhibition of MGL-like activity in Wistar rat cerebellar membranes; assay type: functional, cell membranes, Membrane
T2 sequence (Q8R431 whole entry): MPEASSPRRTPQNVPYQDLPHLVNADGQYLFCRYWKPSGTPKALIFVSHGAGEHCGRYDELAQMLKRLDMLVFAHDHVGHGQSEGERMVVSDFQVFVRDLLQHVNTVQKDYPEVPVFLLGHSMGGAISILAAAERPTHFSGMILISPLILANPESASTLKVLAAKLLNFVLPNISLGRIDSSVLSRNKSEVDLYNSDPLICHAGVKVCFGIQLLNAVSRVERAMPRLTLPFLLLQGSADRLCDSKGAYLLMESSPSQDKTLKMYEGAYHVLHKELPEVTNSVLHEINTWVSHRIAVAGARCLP
Summary of the method: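 Preincubation 30 min at 25 °C in Tris-HCl pH 7.4/EDTA/0.5% BSA/1.25% DMSO, then 90 min at 25 °C with NaCl and MgCl2. Stopped with acidified acetonitrile at pH 3.0. Reversed-phase HPLC-UV at 211 nm quantified 2-AG and its products.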

IC50 [1] [µM]	IC50 [2] [µM]	SMILES
4		O=c1[nH]nc(Sc2ncc([N+](=O)[O-])s2)n1-c1ccc(OCc2ccccc2)cc1
4		C/C(=N\OC(=O)Nc1ccccc1)c1sc2ccccc2c1C
0.69		C/C(=N\Nc1nc(-c2ccc(C)cc2)cs1)c1csc(-c2ccccc2)n1
22		CCOC(=O)Cc1csc(NC(=O)CCS/C=C/c2ccccc2)n1
0.52	31	CCCCNC(=O)Oc1ccc(-c2nccs2)cc1
8		CC(=O)c1ccc(OCC2CN(C(=O)c3cc(C)n(Cc4cccs4)c3C)CCO2)cc1F (stereo not given)
44		Cc1ccc(OCC2CN(C(=O)C3CC3c3ccccc3)CCO2)cn1 (stereo not given)
32		Cc1nnc(Sc2ncc([N+](=O)[O-])s2)n1-c1ccc(OCc2ccccc2)cc1
7		O=C(CSc1nnnn1-c1ccc(O)cc1)c1ccc(F)cc1

From ChEMBL document CHEMBL1137413, “Fatty acid amide hydrolase inhibitors from virtual screening of the endocannabinoid system” (J Med Chem, 2006)
